Results: ChEMBL document CHEMBL1128505, “On the quantitative structure-activity relationships of meta-substituted (S)-phenylpiperidines, a class of preferential dopamine D2 autoreceptor ligands: modeling of dopamine synthesis and release in vivo by means of partial least squares regression” (1995)

Tests used:
Rattus norvegicus [1] = test: In vivo effect on DOPA accumulation in limbic and striatal regions of the rat brain without reserpine pretreatment; assay type: functional, Limbic system; design: unit not given beside the values
[2] = target: D(2) dopamine receptor (Rattus norvegicus) (UniProt P61169); test: Effect on extracellular DA levels in the striatal region of rat brain.; assay type: functional, tissue-based
Procedure, shortened: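 Awake, freely moving rats; test compound injected subcutaneously, with dose varying by compound. Extracellular striatal DA measured by microdialysis, analysing perfusates collected from implanted probes. The value is the maximum DA level between 20 and 100 min after administration, expressed as percent of saline controls.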

Rattus norvegicus [3] = test: The in vivo effect of the compound (sc injection, 107 umol/kg) on DOPA accumulation in limbic and striatal regions of reserpine-pretreated rat brains.; assay type: functional, Brain
Procedure, shortened: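 Rats pretreated with reserpine 18 h before subcutaneous test compound, then given the decarboxylase inhibitor NSD 1015. L-DOPA accumulation measured in limbic and striatal brain tissue. The value is the maximum effect, taken at a dose where the dose-response curve had reached maximum, expressed as percent of controls.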

Rattus norvegicus [4] = test: The in vivo effect of the compound (sc,227uM/kg) on DOPA accumulation in limbic and striatal regions of the rat brain without reserpine pretreatment.; assay type: functional
Procedure, shortened: (§1)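 No reserpine pretreatment. Rats given test compound subcutaneously, then the decarboxylase inhibitor NSD 1015. L-DOPA accumulated in limbic and striatal brain tissue was measured. The value is the maximum effect, selected at a dose where the dose-response curve had reached maximum, expressed as percent of controls.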

Rattus norvegicus [5] = test: The in vivo effect of the compound (sc,3.7uM/kg) on DOPA accumulation in limbic and striatal regions of the rat brain without reserpine pretreatment.; assay type: functional; procedure, shortened: as §1
[6] = target: D(2) dopamine receptor (Rattus norvegicus) (UniProt P61169); test: Effect on DOPA accumulation in limbic and striatal regions of reserpine-pretreated rat brains.; assay type: functional, tissue-based; conditions: Brain
Rattus norvegicus [7] = test: The in vivo effect of the compound (sc injection, 50 umol/kg) on DOPA accumulation in limbic and striatal regions of reserpine-pretreated rat brains.; assay type: functional, Brain
Rattus norvegicus [8] = test: The in vivo effect of the compound (sc injection, 227 umol/kg) on DOPA accumulation in limbic and striatal regions of reserpine-pretreated rat brains.; assay type: functional, Brain

Chain of D(2) dopamine receptor (Rattus norvegicus) (P61169 whole entry): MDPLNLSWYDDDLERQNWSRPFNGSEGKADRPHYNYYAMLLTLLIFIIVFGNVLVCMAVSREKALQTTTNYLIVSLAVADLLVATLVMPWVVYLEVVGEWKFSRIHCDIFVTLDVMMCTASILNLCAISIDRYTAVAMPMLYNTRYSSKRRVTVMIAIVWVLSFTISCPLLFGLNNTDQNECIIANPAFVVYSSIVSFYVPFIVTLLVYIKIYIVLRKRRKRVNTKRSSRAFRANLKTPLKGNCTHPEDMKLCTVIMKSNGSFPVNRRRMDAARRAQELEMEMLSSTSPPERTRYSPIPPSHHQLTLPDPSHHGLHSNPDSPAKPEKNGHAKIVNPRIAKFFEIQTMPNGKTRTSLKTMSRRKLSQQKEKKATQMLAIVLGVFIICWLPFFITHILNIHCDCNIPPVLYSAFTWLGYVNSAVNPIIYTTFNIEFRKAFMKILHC

With `CCCCN1CCC[C@@H](c2cccc(OS(=O)(=O)C(F)(F)F)c2)C1` the DOPA accumulation (Rattus norvegicus [1]) was 234.

`CCCN1CCC[C@@H](c2cccc(-c3ccsc3)c2)C1` showed an Activity [2] of 106.

Work on `CCN1CCC[C@@H](c2cccc(OS(=O)(=O)C(F)(F)F)c2)C1` yielded an Activity [2] of 143 and a DOPA accumulation (Rattus norvegicus [1]) of 286.

`CN1CCC[C@@H](c2cccc(O)c2)C1` gave a DOPA accumulation (Rattus norvegicus [3]) of 20 and a DOPA accumulation (Rattus norvegicus [4]) of 51.

`Oc1cccc([C@@H]2CCCNC2)c1` showed a DOPA accumulation (Rattus norvegicus [4]) of 44.

Molecule `Oc1cccc([C@@H]2CCCN(CCc3ccccc3)C2)c1` has a DOPA accumulation (Rattus norvegicus [3]) of 22 and a DOPA accumulation (Rattus norvegicus [5]) of 37.

In the case of `CCCN1CCC[C@@H](c2cccc(C=O)c2)C1`, the DOPA accumulation [6] was 83.

`CCCN1CCC[C@@H](c2cccc(N)c2)C1` showed a DOPA accumulation [6] of 91.

Work on `CCCN1CCC[C@@H](c2ccccc2)C1` yielded an Activity [2] of 543, a DOPA accumulation (Rattus norvegicus [7]) of 65 and a DOPA accumulation (Rattus norvegicus [1]) of 140.

For `CCN1CCC[C@@H](c2cccc(C#N)c2)C1`, the Activity [2] was 223.

Molecule `CN1CCC[C@@H](c2cccc(OS(=O)(=O)C(F)(F)F)c2)C1` has a DOPA accumulation (Rattus norvegicus [1]) of 157.

`CCCc1cccc([C@@H]2CCCN(CCC)C2)c1` was tested, and the DOPA accumulation [6] was 62 and the DOPA accumulation (Rattus norvegicus [1]) was 190.

With `CCCN1CCC[C@@H](c2cccc(SC)c2)C1` the DOPA accumulation (Rattus norvegicus [7]) was 92.

Work on `CC(C)N1CCC[C@@H](c2cccc(O)c2)C1` yielded an Activity [2] of 56, a DOPA accumulation [6] of 18 and a DOPA accumulation (Rattus norvegicus [1]) of 47.

In the case of `CCCN1CCC[C@@H](c2cccc(CO)c2)C1`, the Activity [2] was 191 and the DOPA accumulation [6] was 50.

`CCCN1CCC[C@@H](c2cccc(S(C)(=O)=O)c2)C1` gave an Activity [2] of 293 and a DOPA accumulation [6] of 95.

`CCCN1CCC[C@@H](c2cccc(OS(C)(=O)=O)c2)C1` showed an Activity [2] of 239, a DOPA accumulation [6] of 92 and a DOPA accumulation (Rattus norvegicus [1]) of 249.

`C=CCN1CCC[C@@H](c2cccc(C#N)c2)C1` gave an Activity [2] of 593 and a DOPA accumulation [6] of 85.

Work on `CCCN1CCC[C@@H](c2cccc(C#N)c2)C1` yielded an Activity [2] of 411 and a DOPA accumulation [6] of 105.

Molecule `C#Cc1cccc([C@@H]2CCCN(CCC)C2)c1` has an Activity [2] of 270.

`CCCCN1CCC[C@@H](c2cccc(O)c2)C1` was tested, and the DOPA accumulation (Rattus norvegicus [3]) was 22 and the DOPA accumulation (Rattus norvegicus [5]) was 86.

Molecule `C=CCN1CCC[C@@H](c2ccccc2)C1` has an Activity [2] of 364.

In the case of `CCCN1CCC[C@@H](c2cccc(OC)c2)C1`, the DOPA accumulation [6] was 66.

For `CCC(C)N1CCC[C@@H](c2cccc(C#N)c2)C1` (some centres not stated), the Activity [2] was 282.

`CCCCN1CCC[C@@H](c2cccc(C#N)c2)C1` was tested, and the DOPA accumulation (Rattus norvegicus [7]) was 71.

`CCCN1CCC[C@@H](c2cccc(CC#N)c2)C1` showed a DOPA accumulation [6] of 57.

In the case of `CCCN1CCC[C@@H](c2cccc(Br)c2)C1`, the Activity [2] was 372 and the DOPA accumulation [6] was 101.

In the case of `CCCN1CCC[C@@H](c2cccc(O)c2)C1` [PRECLAMOL], the Activity [2] was 400 and the DOPA accumulation (Rattus norvegicus [8]) was 30.

`CCCN1CCC[C@@H](c2cccc(C(C)=O)c2)C1` gave an Activity [2] of 196 and a DOPA accumulation [6] of 73.
